Assay results reported in BindingDB's records for doi:10.1016/j.bmcl.2005.09.030 (Institut Henri Beaufour, 2005).

target: T1, M-phase inducer phosphatase 3 (Homo sapiens, UniProt P30307); experiment: Inhibitory activity against recombinant CDC25C
T1 sequence (P30307 whole entry): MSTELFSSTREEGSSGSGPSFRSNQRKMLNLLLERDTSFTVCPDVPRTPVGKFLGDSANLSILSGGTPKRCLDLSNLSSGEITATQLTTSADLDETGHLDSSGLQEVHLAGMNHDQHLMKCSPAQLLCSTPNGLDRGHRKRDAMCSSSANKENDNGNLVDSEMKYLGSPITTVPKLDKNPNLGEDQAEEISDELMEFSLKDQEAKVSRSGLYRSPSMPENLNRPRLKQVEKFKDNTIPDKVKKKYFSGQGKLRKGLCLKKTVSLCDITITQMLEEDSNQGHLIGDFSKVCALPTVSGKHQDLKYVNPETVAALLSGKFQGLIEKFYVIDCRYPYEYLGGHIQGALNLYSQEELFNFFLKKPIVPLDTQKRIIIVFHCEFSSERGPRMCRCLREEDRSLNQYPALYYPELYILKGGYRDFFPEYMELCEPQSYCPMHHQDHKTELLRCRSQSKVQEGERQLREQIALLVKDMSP
Outline: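 Recombinant maltose binding protein (MBP)-CDC25C fusion enzyme, with 3-O-methylfluorescein phosphate (OMFP) as substrate. IC50 given as mean ± SEM from at least two, usually three, independent experiments.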

Row | Compound | IC50
1 | CCc1nc2c(O)cc(N=CCN(C)C)c(O)c2[nH]1 [5-(2-(dimethylamino)ethylamino)-2-ethyl-1H-benzo[d]imidazole-4,7-dione] | 12000 nM
2 | CCc1nc2c(O)c(N=CCN(C)C)cc(O)c2o1 [5-(2-(dimethylamino)ethylamino)-2-ethylbenzo[d]oxazole-4,7-dione] | 130 nM
3 | CN(C)CC=Nc1cc(O)c2nn(-c3ccccc3)cc2c1O [5-(2-(dimethylamino)ethylamino)-2-phenyl-2H-indazole-4,7-dione] | 12000 nM
4 | CN(C)CC=Nc1cc(O)c2oc(-c3ccccc3)nc2c1O [5-(2-(dimethylamino)ethylamino)-2-phenylbenzo[d]oxazole-4,7-dione] | 230 nM
5 | CCc1nc2c(O)cc(N=CCN(C)C)c(O)c2o1 [6-(2-(dimethylamino)ethylamino)-2-ethylbenzo[d]oxazole-4,7-dione] | 130 nM
6 | CN(C)CC=Nc1cc(O)c2cn(-c3ccccc3)nc2c1O [6-(2-(dimethylamino)ethylamino)-2-phenyl-2H-indazole-4,7-dione] | 12000 nM
7 | CN(C)CC=Nc1cc(O)c2nc(-c3ccccc3)oc2c1O [6-(2-(dimethylamino)ethylamino)-2-phenylbenzo[d]oxazole-4,7-dione] | 230 nM
